These results are taken from ChEMBL document CHEMBL3407386, “Design, synthesis, and biological evaluation of tetrazole analogs of Cl-amidine as protein arginine deiminase inhibitors” (J Med Chem, 2015).

Each structure is given as a SMILES string. Calls of active or inactive are those of the source. The rule behind the calls is not given here.

The target in data set [1] is Protein-arginine deiminase type-4 (Homo sapiens) (UniProt Q9UM07). Put plainly: Inhibition of PAD4 (unknown origin) using N-alpha-benzoyl-L-arginine ethyl ester as substrate assessed as citrulline production after 15 mins by COLDER assay.
Chain of Protein-arginine deiminase type-4 (Homo sapiens) (Q9UM07 whole entry): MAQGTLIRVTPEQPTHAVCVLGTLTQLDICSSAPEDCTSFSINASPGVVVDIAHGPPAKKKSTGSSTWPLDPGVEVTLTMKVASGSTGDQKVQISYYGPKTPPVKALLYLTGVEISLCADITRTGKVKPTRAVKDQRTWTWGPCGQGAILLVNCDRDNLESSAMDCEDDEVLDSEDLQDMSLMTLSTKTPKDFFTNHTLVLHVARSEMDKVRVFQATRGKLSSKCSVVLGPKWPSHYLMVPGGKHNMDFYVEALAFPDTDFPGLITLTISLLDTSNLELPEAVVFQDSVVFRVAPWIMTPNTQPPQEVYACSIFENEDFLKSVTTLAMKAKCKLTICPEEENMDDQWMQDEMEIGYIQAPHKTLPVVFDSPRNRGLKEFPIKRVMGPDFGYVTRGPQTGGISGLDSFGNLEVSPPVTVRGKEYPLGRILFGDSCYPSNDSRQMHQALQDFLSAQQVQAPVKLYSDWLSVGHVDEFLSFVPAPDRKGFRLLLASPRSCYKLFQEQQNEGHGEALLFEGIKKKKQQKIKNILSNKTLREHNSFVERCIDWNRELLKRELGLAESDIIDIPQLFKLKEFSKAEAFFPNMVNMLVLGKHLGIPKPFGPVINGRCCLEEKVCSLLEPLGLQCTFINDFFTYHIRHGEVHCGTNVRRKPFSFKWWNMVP
The test system of data set [2] is U2OS. Nature of the data set: Antiproliferative activity against human U2OS cells expressing PAD4 assessed as cell viability at 20 uM after 72 hrs by XTT assay. In kind it is functional. A digest of the protocol: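 U2OS cells were treated the next day at 20 μM final for 72 h, with DMSO and Triton X-100 as controls. Viability was read by XTT absorbance at 475 nm.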

For data set [3], the species on record is Homo sapiens. Put plainly: Selectivity ratio for PAD1 (unknown origin) over PAD2 (unknown origin).
Data set [4] addresses T1, Protein-arginine deiminase type-1 (Homo sapiens) (UniProt Q9ULC6).
T1 sequence (whole entry): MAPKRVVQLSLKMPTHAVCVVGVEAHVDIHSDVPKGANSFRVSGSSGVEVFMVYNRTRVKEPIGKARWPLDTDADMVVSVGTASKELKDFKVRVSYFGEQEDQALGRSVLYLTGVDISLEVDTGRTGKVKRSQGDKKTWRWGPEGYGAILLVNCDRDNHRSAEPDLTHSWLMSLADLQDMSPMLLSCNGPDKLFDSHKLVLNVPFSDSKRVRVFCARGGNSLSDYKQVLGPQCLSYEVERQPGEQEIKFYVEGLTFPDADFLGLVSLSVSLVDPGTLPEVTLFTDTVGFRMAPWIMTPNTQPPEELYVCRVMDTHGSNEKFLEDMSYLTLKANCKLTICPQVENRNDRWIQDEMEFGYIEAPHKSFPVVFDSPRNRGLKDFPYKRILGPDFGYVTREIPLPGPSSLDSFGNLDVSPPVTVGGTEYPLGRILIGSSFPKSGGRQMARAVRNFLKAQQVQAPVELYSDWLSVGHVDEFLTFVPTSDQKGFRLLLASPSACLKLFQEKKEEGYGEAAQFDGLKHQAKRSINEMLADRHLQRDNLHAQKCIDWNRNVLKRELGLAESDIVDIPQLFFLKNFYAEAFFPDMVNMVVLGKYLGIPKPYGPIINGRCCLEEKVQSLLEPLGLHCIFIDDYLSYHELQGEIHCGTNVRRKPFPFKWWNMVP
Put plainly: Ratio of Kinact to Ki for PAD1 (unknown origin) using N-alpha-benzoyl-L-arginine ethyl ester as substrate assessed as citrulline production after 15 mins by COLDER assay.

The species entered for data set [5] is Homo sapiens. Nature of the data set: Selectivity ratio for PAD1 (unknown origin) over PAD3 (unknown origin).
In data set [6] the target is Protein-arginine deiminase type-4 (Homo sapiens) (UniProt Q9UM07). Nature of the data set: Ratio of Kinact to Ki for PAD4 (unknown origin) using N-alpha-benzoyl-L-arginine ethyl ester as substrate assessed as citrulline production after 15 mins by COLDER assay.
In data set [7] the test system is U2OS. Put plainly: Antiproliferative activity against human U2OS cells expressing PAD4 assessed as cell viability after 72 hrs by XTT assay. In kind it is functional, cell-based. A digest of the protocol:
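U2OS human osteosarcoma cells were plated and treated the next day with an eight-point concentration series for 72 h. Viability was read by XTT at 475 nm. EC50 was fitted to a dose–response equation with range (uninhibited minus background) and slope factor.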
A general note: Formazan colour is commonly taken as a measure of viable cells.

Another data set deals with Liver. Put plainly: Metabolic stability in mouse liver microsomes. In kind it is ADME. On the technique in general: Microsomes from liver hold many membrane-bound enzymes, among them those of drug oxidation.
Data set [8] deals with Protein-arginine deiminase type-4 (Mus musculus) (UniProt Q9Z183). Nature of the data set: Inhibition of PAD4 in C57BL/6 mouse bone marrow neutrophils assessed as inhibition of PMA-stimulated neutrophil extracellular trap formation at 2 to 200 uM preincubated for 30 mins followed by PMA stimulation measured after 3 to 4 hrs by […]. The method, boiled down: (§1)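 C57BL/6 bone-marrow neutrophils were isolated on a Percoll gradient (69–78% interface, >95% Ly-6G+) and seeded at 1.5 × 10^5 on poly-L-lysine coverslips. They were pretreated for 30 min in Locke's solution, then given 100 nM PMA for 3–4 h, PFA-fixed, and stained with Hoechst and anti-myeloperoxidase. NETs (decondensed MPO+ nuclei) were counted blind over ≥5 fields as % of total cells.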
Chain of Protein-arginine deiminase type-4 (Mus musculus) (Q9Z183 whole entry): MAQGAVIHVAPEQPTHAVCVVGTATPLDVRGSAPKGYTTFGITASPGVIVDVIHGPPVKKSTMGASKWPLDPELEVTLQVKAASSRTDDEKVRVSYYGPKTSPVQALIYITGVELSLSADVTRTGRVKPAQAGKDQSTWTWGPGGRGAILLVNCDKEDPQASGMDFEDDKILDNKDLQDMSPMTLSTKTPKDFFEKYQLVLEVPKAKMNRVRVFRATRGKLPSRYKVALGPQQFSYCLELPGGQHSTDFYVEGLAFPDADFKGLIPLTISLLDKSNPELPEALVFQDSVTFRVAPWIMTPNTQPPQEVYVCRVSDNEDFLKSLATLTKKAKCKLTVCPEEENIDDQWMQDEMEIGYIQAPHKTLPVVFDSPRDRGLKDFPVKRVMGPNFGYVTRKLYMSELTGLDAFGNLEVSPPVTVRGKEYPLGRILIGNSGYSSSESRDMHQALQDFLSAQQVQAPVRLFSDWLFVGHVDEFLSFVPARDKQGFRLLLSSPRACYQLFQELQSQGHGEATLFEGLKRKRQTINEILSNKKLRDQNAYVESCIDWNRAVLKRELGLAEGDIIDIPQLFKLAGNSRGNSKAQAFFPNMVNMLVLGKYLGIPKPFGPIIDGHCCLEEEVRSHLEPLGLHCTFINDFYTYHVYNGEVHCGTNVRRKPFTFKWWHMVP

Data set [9] is described as follows: Cytotoxicity against human neutrophils assessed as cell viability after 4 hrs by XTT assay. The data set is classed as cell-based. The note with it: Neutrophil. A digest of the protocol: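 Freshly isolated human neutrophils in RPMI 1640 with 10% FBS were seeded at 40 000 cells/well on poly-L-lysine and allowed to adhere for 1 h. They were exposed to compound at 1–500 μM for 4 h, and viability was read by XTT.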

Data set [10] deals with T1, Protein-arginine deiminase type-1 (Homo sapiens). Put plainly: Inhibition of PAD1 (unknown origin) using N-alpha-benzoyl-L-arginine ethyl ester as substrate assessed as citrulline production after 15 mins by COLDER assay.
Data set [11] has as its target Protein-arginine deiminase type-2 (Homo sapiens) (UniProt Q9Y2J8). Nature of the data set: Inhibition of PAD2 (unknown origin) using N-alpha-benzoyl-L-arginine ethyl ester as substrate assessed as citrulline production after 15 mins by COLDER assay.
For data set [12], the target named is Protein-arginine deiminase type-4 (Mus musculus) (UniProt Q9Z183). Nature of the data set: Inhibition of PAD4 in C57BL/6 mouse bone marrow neutrophils assessed as inhibition of PMA-stimulated neutrophil extracellular trap formation at […] preincubated for 30 mins followed by PMA stimulation measured after 3 to 4 hrs by […]. A digest of the protocol:
as §1

Chain of Protein-arginine deiminase type-2 (Homo sapiens) (Q9Y2J8 whole entry): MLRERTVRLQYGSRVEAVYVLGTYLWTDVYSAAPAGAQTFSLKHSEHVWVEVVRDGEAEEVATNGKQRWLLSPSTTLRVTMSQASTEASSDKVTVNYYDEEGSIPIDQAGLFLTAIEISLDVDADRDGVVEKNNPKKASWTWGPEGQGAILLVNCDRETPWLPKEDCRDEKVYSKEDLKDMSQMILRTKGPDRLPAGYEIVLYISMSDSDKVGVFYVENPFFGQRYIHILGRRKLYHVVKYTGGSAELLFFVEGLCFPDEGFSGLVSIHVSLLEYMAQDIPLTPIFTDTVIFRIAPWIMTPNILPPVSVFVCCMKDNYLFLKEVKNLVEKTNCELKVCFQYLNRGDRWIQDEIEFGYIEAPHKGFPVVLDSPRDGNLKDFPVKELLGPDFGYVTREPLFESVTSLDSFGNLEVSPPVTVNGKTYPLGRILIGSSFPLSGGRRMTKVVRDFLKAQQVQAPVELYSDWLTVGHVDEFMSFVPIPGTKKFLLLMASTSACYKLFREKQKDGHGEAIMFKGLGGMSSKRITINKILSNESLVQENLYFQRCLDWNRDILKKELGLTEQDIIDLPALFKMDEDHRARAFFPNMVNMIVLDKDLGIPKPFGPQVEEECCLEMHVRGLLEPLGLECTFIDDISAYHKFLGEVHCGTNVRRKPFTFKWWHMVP

For the compound `N=C(CF)NCCC[C@H](NC(=O)c1ccccc1)C(N)=O`, the inhibition entry in [1] was “inactive”.
In the case of `N=C(CCl)NCCC[C@H](NC(=O)c1ccccc1)c1nn[nH]n1`, the outcome in the data set with U2OS [2] was inactive.
For the compound `N=C(CCl)NCCC[C@H](NC(=O)c1ccccc1C(=O)O)c1nn[nH]n1`, the Selectivity ratio in the data set listed under Homo sapiens [3] and in the data set filed under Homo sapiens [5] was 15 throughout. Further, the outcome in the data set with U2OS [2] was inactive. In addition, the results for the Ratio in [4] and in [6] were 82000 M⁻¹ min⁻¹ and 159000 M⁻¹ min⁻¹, respectively.
For the compound `N=C(CF)NCCC[C@H](NC(=O)c1ccccc1)c1nn[nH]n1`, the inhibition result in data set [1] is “inactive”. Besides, in the data set on U2OS [2], the result was inactive.
`CC(C)(C)n1nnc([C@H](CCCNC(=N)CF)NC(=O)c2ccc(-c3ccccc3)cc2)n1`: the inhibition entry in [1] is “inactive”. In the data set with U2OS [2] (read-out: Activity), the viability at 20 µM is above 50%. In addition, the EC50 with U2OS [7] stood at 45 µM. For the same compound, the Stability entry in the data set on Liver is on record as “Stable”.
As for `N=C(CCl)NCCC[C@H](NC(=O)c1ccccc1)C(N)=O`, the inhibition entry in data set [8] is “Active”.
On to `CC(C)(C)n1nnc([C@H](CCCNC(=N)CCl)NC(=O)c2ccc(-c3ccccc3)cc2)n1`, for which the values for the EC50 (in data set [9]; in the data set with U2OS [7]) were 31 µM and 10 µM, respectively. Besides, the inhibition result in data set [1] is “inactive”.
As to `N=C(CF)NCCC[C@H](NC(=O)c1ccccc1C(=O)O)c1nn[nH]n1`, in [10], the inhibition result was “Active”. Besides, in data set [1], the inhibition entry is “inactive”. The Selectivity ratio in the data set filed under Homo sapiens [3] and in the data set listed under Homo sapiens [5] was 20 each time. Moreover, the outcome with U2OS [2] was inactive. Moreover, the Stability entry in the data set with Liver is listed as “Stable”.
With `CC(C)(C)n1nnc([C@H](CCCNC(=N)CF)NC(=O)c2ccccc2)n1`, in data set [1], the inhibition entry was “inactive”. In addition, the result in the data set with U2OS [2] was inactive.
`CC(C)(C)n1nnc([C@H](CCCNC(=N)CF)NC(=O)c2ccccc2C(=O)O)n1`: the inhibition result in [1] is “inactive”. Moreover, the inhibition result in data set [11] is “Active”. Further, the result with U2OS [2] was inactive. Further, in the data set on Liver, the Stability entry is listed as “Stable”.
Take `N=C(CF)NCCC[C@H](NC(=O)c1ccc(-c2ccccc2)cc1)c1nn[nH]n1`: in data set [1], the inhibition result was “inactive”. Further, the outcome in the data set with U2OS [2] was inactive.
As for `N=C(CCl)NCCC[C@H](NC(=O)c1ccc(-c2ccccc2)cc1)c1nn[nH]n1`, in the data set with U2OS [2], the outcome was inactive.
Same read-out and setting: then `CC(C)(C)n1nnc([C@H](CCCNC(=N)CCl)NC(=O)c2ccccc2)n1`, with “inactive”.
Regarding `CC(C)(C)n1nnc([C@H](CCCNC(=N)CCl)NC(=O)c2ccccc2C(=O)O)n1`, the EC50 in [9] worked out at 985 µM. Further, the result in the data set on U2OS [2] was inactive. Moreover, the inhibition entry in data set [12] was “Active”. Moreover, in the data set on Liver, the Stability entry is on record as “Stable”.

In general, EC50 refers to the concentration giving half of the maximal effect.
